Measured values: ChEMBL document CHEMBL1240482, “Synthesis and antiproliferative evaluation of certain indeno[1,2-c]quinoline derivatives. Part 2” (J Med Chem, 2010)
The source made the active and inactive calls. No cut-off for these calls is given here.

What was measured:
[1] = target: T1, DNA topoisomerase 1 (Homo sapiens) (UniProt P11387); assay: Inhibition of human topoisomerase 1 assessed as decrease in pBR322 mobility on agarose gel at 10 uM by electrophoresis
T1 sequence (whole entry): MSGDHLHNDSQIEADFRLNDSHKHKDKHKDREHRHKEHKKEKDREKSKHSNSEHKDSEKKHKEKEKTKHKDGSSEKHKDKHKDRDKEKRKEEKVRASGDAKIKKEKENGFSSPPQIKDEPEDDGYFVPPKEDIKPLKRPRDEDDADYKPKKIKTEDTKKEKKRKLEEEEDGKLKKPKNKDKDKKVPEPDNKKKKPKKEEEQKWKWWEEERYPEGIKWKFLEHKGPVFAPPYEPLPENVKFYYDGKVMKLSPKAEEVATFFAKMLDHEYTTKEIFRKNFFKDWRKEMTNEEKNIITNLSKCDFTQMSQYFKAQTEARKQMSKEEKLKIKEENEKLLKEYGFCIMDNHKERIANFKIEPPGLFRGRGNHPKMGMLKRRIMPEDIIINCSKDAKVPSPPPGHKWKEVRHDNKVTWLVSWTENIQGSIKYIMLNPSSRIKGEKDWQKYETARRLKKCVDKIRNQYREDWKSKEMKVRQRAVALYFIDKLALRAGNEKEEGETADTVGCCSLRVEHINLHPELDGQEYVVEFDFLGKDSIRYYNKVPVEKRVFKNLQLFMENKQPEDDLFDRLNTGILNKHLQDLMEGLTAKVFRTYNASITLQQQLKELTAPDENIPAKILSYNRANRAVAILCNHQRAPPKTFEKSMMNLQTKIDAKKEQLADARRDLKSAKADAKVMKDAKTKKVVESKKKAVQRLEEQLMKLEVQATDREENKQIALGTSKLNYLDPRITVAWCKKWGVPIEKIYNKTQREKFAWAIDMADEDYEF
Outline: (§1)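 Enzyme preincubated with compound before DNA addition; reaction run 30 min at 37 °C and stopped with SDS. Products resolved on 1% agarose, stained with ethidium bromide, quantified by densitometry.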

Detroit 551 [2] = assay: Selectivity index, ratio of IC50 for human Detroit 551 cells to IC50 for human SKHep cells; type: functional
[3] = Inhibition of human topoisomerase 2 assessed as decrease in pBR322 mobility on agarose gel by electrophoresis; outline: as §1
SAS [4] = assay: Cytotoxicity against human SAS cells after 48 hrs by MTT assay; type: functional
Outline: (§2)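 Cells grown in DMEM with 10% FBS at 37 °C and 5% CO2, seeded at 5 × 10^3 per well and allowed 24 h before drug. Serial dilutions from DMSO stocks applied for 48 h. MTT (2 mg/mL in PBS) added for 2 h, formazan dissolved in DMSO, absorbance read at 570 nm. GI50 interpolated by linear regression from at least three points in the 20-80% range; three independent experiments.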

Nucleic Acid = assay: Binding affinity to pBR322; type: nucleic-acid assay; settings: Escherichia coli
HeLa [5] = assay: Selectivity index, ratio of IC50 for human Detroit 551 cells to IC50 for human HeLa cells; type: functional
HeLa [6] = assay: Cytotoxicity against human HeLa cells after 48 hrs by MTT assay; type: functional; outline: as §2
A549 = assay: Cytotoxicity against human A549 cells after 48 hrs by MTT assay; type: functional; settings: A549, 48 h; outline: as §2
PC-3 = assay: Cytotoxicity against human PC3 cells after 48 hrs by MTT assay; type: functional; settings: PC-3, 48 h; outline: as §2
DNA topoisomerase 1 = target: T2, DNA topoisomerase 1 (Homo sapiens, UniProt P11387); assay: Inhibition of human topoisomerase 1 assessed as decrease in pBR322 mobility on agarose gel by electrophoresis; outline: as §1
T2 sequence (P11387 whole entry): T1 sequence (whole entry)

Homo sapiens = species on record: Homo sapiens; assay: Inhibition of human topoisomerase 2 assessed as decrease in pBR322 mobility on agarose gel at 10 uM by electrophoresis; outline: as §1
Detroit 551 [7] = assay: Selectivity index, ratio of IC50 for human Detroit 551 cells to IC50 for human PC3 cells; type: functional
[8] = Cytotoxicity against human Detroit 551 cells after 48 hrs by MTT assay; type: cell-based; outline: as §2
SAS [9] = assay: Selectivity index, ratio of IC50 for human Detroit 551 cells to IC50 for human SAS cells; type: functional
Detroit 551 [10] = assay: Selectivity index, ratio of IC50 for human Detroit 551 cells to IC50 for human A549 cells; type: functional
[11] = Cytotoxicity against human BT-483 cells after 48 hrs by MTT assay; type: functional; settings: BT-483, 48 h; outline: as §2
Detroit 551 [12] = assay: Selectivity index, ratio of IC50 for human Detroit 551 cells to IC50 for human BT-483 cells; type: functional
[13] = Cytotoxicity against human SKHep cells after 48 hrs by MTT assay; type: functional; outline: as §2

Structure (SMILES)	inhibition [1] [%]	RatioGI50 (Detroit 551 [2])	IC50 [3] [nM]	GI50 (SAS [4]) [nM]	Activity (Nucleic Acid)	RatioGI50 (HeLa [5])	GI50 (HeLa [6]; read-out: GI50) [nM]	GI50 (HeLa [6]; read-out: pGI50 (converted)) [nM]	GI50 (A549) [nM]	GI50 (PC-3) [nM]	IC50 (DNA topoisomerase 1) [nM]	inhibition (Homo sapiens) [%]	RatioGI50 (Detroit 551 [7])	GI50 at 48 h [8] [nM]	RatioGI50 (SAS [9])	RatioGI50 (Detroit 551 [10])	GI50 [11] [nM]	RatioGI50 (Detroit 551 [12])	GI50 [13] [nM]
COc1ccc2c(c1)/C(=N\OCCN(C)C)c1c-2cnc2ccccc12	82	5.71	6700	1140	Active	16.31	420	417	1300	1890	7200	75	3.62	6850	6.01	5.27	3610	1.9	1200
COc1ccc2c(c1)/C(=N\OCCN1CCCC1)c1c-2c(N2CCNCC2)nc2ccccc12	48	2.16	6440	2430	Active	2.58	570	575	500	3370	12800	74	0.44	1470	0.6	4.63	1430	1.03	680
COc1ccc2c(c1)/C(=N\OCCN1CCCCC1)c1c-2c(N2CCNCC2)nc2ccccc12	45	1.46	8000	–	Active	2.95	–	776	–	–	11500	68	0.41	2300	0.4	2.64	4030	0.57	–
COc1ccc2c(c1)/C(=N\OCCCN(C)C)c1c-2c(O)nc2ccccc12	3	2.79	7140	3100	Active	10.45	200	200	630	4350	–	77	0.48	–	0.67	3.32	1290	1.62	750
COc1ccc2c(c1)/C(=N\OCCN1CCCCC1)c1c-2cnc2ccccc12	28	1.2	10000	7180	Active	2.36	2670	2690	8480	6380	16500	50	0.99	6300	0.88	0.74	5170	1.22	5260
COc1ccc2c(c1)/C(=N\OCCN1CCCC1)c1c-2cnc2ccccc12	67	4.17	6500	1190	Active	13.98	450	447	1540	2320	8200	80	2.71	6290	5.29	4.08	3110	2.02	1510
COc1ccc2c(c1)/C(=N\OCCN(C)C)c1c-2c(N2CCNCC2)nc2ccccc12	56	0.9	4870	–	Active	2.96	–	912	–	–	8500	75	0.59	2720	0.43	3.83	1100	2.47	–
COc1ccc2c(c1)/C(=N\OCCCN(C)C)c1c-2c(N2CCNCC2)nc2ccccc12	70	0.94	4050	–	Active	7.49	–	372	–	–	6600	88	0.52	2770	0.56	7.29	1370	2.02	–
COc1ccc2c(c1)/C(=N\OCCN(C)C)c1c-2c(O)nc2ccccc12	73	3.75	10200	1100	Active	41.74	230	229	1000	5340	7400	46	1.8	9600	8.73	9.6	4040	2.38	2560
